Screening data: PubChem, Sanford-Burnham Center for Chemical Genomics
SENP7 inh = blocks the human protease SENP7; hit rate 1.5% among 330,000; inhibition, % at 5 µM; recombinant SENP7, Z-RLRGG-aminoluciferin luminescence, 40 min; Q9BQF6;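 active = inhibition above about 50% at the single test dose, limit read from the data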
SENP8 block-1 = SENP8 (human) protease inhibition | Q96LD8 | recombinant SENP8, Nedd8 substrate fluorescence | inhibition, % at 20 µM | hit rate 0.64% among 360,000 | AID 602440; in the data active = inhibition mostly above about 40%, no sharp cut-off; inactive = mostly below about 27%
Target sequence (Q96LD8 whole entry, looked up): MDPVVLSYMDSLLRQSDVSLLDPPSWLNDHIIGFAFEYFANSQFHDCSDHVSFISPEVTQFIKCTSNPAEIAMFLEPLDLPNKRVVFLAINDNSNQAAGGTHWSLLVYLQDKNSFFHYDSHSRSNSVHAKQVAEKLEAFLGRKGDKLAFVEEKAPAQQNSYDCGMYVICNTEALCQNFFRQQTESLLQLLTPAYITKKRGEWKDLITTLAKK
SENP1 FRET inh = blocks the human SENP1 SUMO protease catalytic domain | Q9P0U3 | inhibition, % at 10 µM | AID 624204 | hit rate 0.21% among 360,000 | recombinant SENP1 catalytic domain, CyPet-SUMO1-YPet FRET cleavage;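 active = inhibition at least 30% at 10 µM, raw YFP signal under a set limit, fluorescence ratio 0.5 to 1.5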
Target sequence (Q9P0U3 419-644 limits assumed): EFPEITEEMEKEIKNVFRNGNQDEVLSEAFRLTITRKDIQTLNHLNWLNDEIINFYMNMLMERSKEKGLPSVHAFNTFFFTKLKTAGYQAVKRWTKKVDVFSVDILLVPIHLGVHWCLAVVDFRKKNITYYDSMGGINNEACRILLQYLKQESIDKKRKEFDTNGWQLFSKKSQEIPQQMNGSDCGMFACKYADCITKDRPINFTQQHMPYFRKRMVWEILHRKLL
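System: Recombinant human SENP1 catalytic domain, His6-tagged | Incubation: Enzyme reaction for 50 min at room temperature, dark | Medium: Tris pH 8 with BME, BSA, NP40 and catalase | Also added: 25 nM SUMO1 FRET substrate | Compound: 10 µM single point, 0.5% DMSO | Measured by: FRET fluorescence in CFP and YFP emission channels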
SENP6 inh = blocks the human protease SENP6; Q9GZR1; Recombinant SENP6 catalytic domain, aminoluciferin luminescence; inhibition, % at 10 µM; hit rate 1.8% among 330,000; AID 2599;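 active = inhibition above about 50% at the single tested dose, limit read from the data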
SENP8 block-2 = inhibitors of human SENP8 protease; hit rate 1.2% among 330,000; inhibition, % at 10 µM; Q96LD8; AID 2540; purified SENP8, Z-RLRGG-aminoluciferin cleavage, luminescence; in the data active = inhibition above about 50%
SENP8 confirm = confirmation of human SENP8 protease inhibitors; shares compounds with SENP7 inh; Recombinant SENP8, Z-RLRGG-aminoluciferin luminescence, 60 min; inhibition, % at 12.5 µM; hit rate 40% among 6,200;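 active = mean inhibition across replicates above about 50%, limit read from the data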
SENP6 confirm = confirmation of human SENP6 protease inhibitors; shares compounds with SENP7 inh; recombinant SENP6, Z-RLRGG-aminoluciferin luminescence; inhibition, % at 12.5 µM; hit rate 58% among 6,200
SENP7 confirm = confirmation of human SENP7 protease inhibitors. shares compounds with SENP7 inh. hit rate 69% among 6,200. recombinant SENP7, Z-RLRGG-aminoluciferin luminescence, 40 min. inhibition, % at 12.5 µM
Casp3 select = selectivity test for SENP inhibitors: human caspase-3 inhibition; purified caspase-3, Z-DEVD-aminoluciferin luminescence, 60 min; hit rate 60% among 6,200; inhibition, % at 12.5 µM; AID 488918; shares compounds with SENP7 inh;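 active = mean inhibition above about 50%, limit read from the data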
Target sequence (P42574 28-227 limits assumed): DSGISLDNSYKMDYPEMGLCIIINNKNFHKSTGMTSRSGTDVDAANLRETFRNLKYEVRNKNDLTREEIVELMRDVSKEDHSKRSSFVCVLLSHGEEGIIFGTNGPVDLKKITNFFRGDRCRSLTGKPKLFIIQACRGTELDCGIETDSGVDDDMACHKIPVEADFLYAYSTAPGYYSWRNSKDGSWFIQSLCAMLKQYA
Luc interf = counter-screen for SENP inhibitors: luminescence interference. shares compounds with SENP7 inh. inhibition, % at 12.5 µM. AID 488919. Pre-incubated SENP8/Z-RLRGG-aminoluciferin, luciferase luminescence interference. hit rate 39% among 6,200;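 active = mean inhibition above about 50% when retested at one dose, limit read from the data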
Hits are given with their value. A selection: hits, their analogues and other compounds. The true share with any hit is near 2.5%.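 The calls were made as follows, unless noted: active = mean inhibition above about 50% in the one-dose retest (limit read from the data); inactive = the rest.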

Results for Cc1nc(Nc2nc3ccccc3o2)nc(C)c1C ?
SENP7 inh: 63; SENP8 block-1: inactive; SENP1 FRET inh: inactive; SENP6 inh: 58; SENP8 block-2: inactive; SENP8 confirm: inactive; SENP6 confirm: 52; SENP7 confirm: 87; Casp3 select: 80; Luc interf: inactive

Results for Cc1ccc(S(=O)(=O)n2c(N)nc3ccccc32)cc1 ?
SENP7 inh: inactive; SENP8 block-1: inactive; SENP1 FRET inh: inactive; SENP6 inh: inactive; SENP8 block-2: inactive

What do the screens show for `CCOC(=O)Cc1ccc2sc(-c3ccccc3)nc2c1`?
SENP7 inh: 99; SENP8 block-1: inactive; SENP1 FRET inh: inactive; SENP6 inh: 97; SENP8 block-2: 95; SENP8 confirm: 98; SENP6 confirm: 99; SENP7 confirm: 102; Casp3 select: 97; Luc interf: 92

Results for COc1ccc(NC(=O)c2ccc(OCC3CCCO3)cc2)cc1Cl (centres undefined) ?
SENP7 inh: 67; SENP8 block-1: inactive; SENP1 FRET inh: inactive; SENP6 inh: 55; SENP8 block-2: inactive; SENP8 confirm: inactive; SENP6 confirm: inactive; SENP7 confirm: 73; Casp3 select: inactive; Luc interf: inactive

What do the screens show for `Cc1nonc1C(=O)N/N=C/c1ccc(O)cc1O`?
SENP7 inh: 100; SENP8 block-1: inactive; SENP1 FRET inh: inactive; SENP6 inh: 97; SENP8 block-2: inactive; SENP8 confirm: 98; SENP6 confirm: 98; SENP7 confirm: 102; Casp3 select: 98; Luc interf: 97

What do the screens show for `Nc1nc2ccccc2n1/N=C/c1ccc2c(c1)OCO2`?
SENP7 inh: 90; SENP8 block-1: inactive; SENP1 FRET inh: inactive; SENP6 inh: 90; SENP8 block-2: 84; SENP8 confirm: 86; SENP6 confirm: 86; SENP7 confirm: 98; Casp3 select: 86; Luc interf: 82

How did CC(=O)Nc1ccc(S(=O)(=O)/N=C2\C(=O)c3ccccc3C([O-])=C2n2cc[n+](-c3ccccn3)c2)cc1 do in these assays?
SENP7 inh: inactive; SENP8 block-1: 55.5; SENP1 FRET inh: inactive; SENP6 inh: 76.8; SENP8 block-2: 52.8; SENP8 confirm: 70.2; SENP6 confirm: 87.6; SENP7 confirm: 61.3; Casp3 select: 53.7; Luc interf: inactive

Results for O=[N+]([O-])C1=CC=C2C(=NC3(CCCCC3)N2O)C1=NC1CCCCC1 ?
SENP7 inh: inactive; SENP8 block-1: inactive; SENP1 FRET inh: inactive; SENP6 inh: inactive; SENP8 block-2: inactive

What do the screens show for `Nc1cccc2nc3ccccc3cc12`?
SENP7 inh: inactive; SENP8 block-1: inactive; SENP1 FRET inh: inactive; SENP6 inh: inactive; SENP8 block-2: inactive

How did Cc1nc2sc(-c3ccccc3)cc2c(=O)n1/N=C/N(C)C do in these assays?
SENP7 inh: inactive; SENP8 block-1: inactive; SENP1 FRET inh: inactive; SENP6 inh: inactive; SENP8 block-2: inactive

What do the screens show for `Cc1ccccc1OCC(O)Cn1c(=N)n(Cc2ccccc2)c2ccccc21` (centres undefined)?
SENP7 inh: 51; SENP8 block-1: inactive; SENP1 FRET inh: inactive; SENP6 inh: inactive; SENP8 block-2: inactive; SENP8 confirm: inactive; SENP6 confirm: inactive; SENP7 confirm: inactive; Casp3 select: inactive; Luc interf: inactive

What do the screens show for `O=C(Nc1ccc(SC(F)(F)F)cc1)c1ccccn1`?
SENP7 inh: 92.9; SENP8 block-1: inactive; SENP1 FRET inh: inactive; SENP6 inh: 92.8; SENP8 block-2: 89.3; SENP8 confirm: 85.6; SENP6 confirm: 93.5; SENP7 confirm: 86.7; Casp3 select: 60.8; Luc interf: inactive

Results for O=C1C=C(Nc2ccccc2)c2ccccc2C1=O ?
SENP7 inh: inactive; SENP8 block-1: inactive; SENP1 FRET inh: inactive; SENP6 inh: 81; SENP8 block-2: 73; SENP8 confirm: inactive; SENP6 confirm: 87; SENP7 confirm: 72; Casp3 select: inactive; Luc interf: inactive

How did COc1ccc(-c2cc3nc(CCl)[nH]c(=O)c3s2)cc1 do in these assays?
SENP7 inh: 59; SENP8 block-1: inactive; SENP1 FRET inh: inactive; SENP6 inh: 94; SENP8 block-2: 83; SENP8 confirm: 66; SENP6 confirm: 91; SENP7 confirm: 70; Casp3 select: 82; Luc interf: inactive

Results for CC(C)=CCc1c2c(c3occ(-c4ccc(O)c(O)c4)c(=O)c3c1O)C=CC(C)(C)O2 ?
SENP8 block-1: inactive; SENP1 FRET inh: inactive

How did Fc1cccc(/C=N/Nc2ccccn2)c1 do in these assays?
SENP7 inh: 74.0; SENP8 block-1: inactive; SENP1 FRET inh: inactive; SENP6 inh: inactive; SENP8 block-2: 55.4; SENP8 confirm: 51.1; SENP6 confirm: 79.0; SENP7 confirm: 95.3; Casp3 select: 76.7; Luc interf: inactive

Results for O=C(Nc1ccc(Br)cc1)C1CCCN1S(=O)(=O)c1cccs1 (centres undefined) ?
SENP7 inh: inactive; SENP8 block-1: inactive; SENP1 FRET inh: inactive; SENP6 inh: inactive; SENP8 block-2: inactive

How did O=C(Nc1ccc(N2CCCCC2)cc1)c1ccccn1 do in these assays?
SENP7 inh: 100.3; SENP8 block-1: inactive; SENP1 FRET inh: inactive; SENP6 inh: 101.0; SENP8 block-2: 94.6; SENP8 confirm: 95.0; SENP6 confirm: 98.4; SENP7 confirm: 102.8; Casp3 select: 97.7; Luc interf: 75.6

How did O=C(Cn1nnc(-c2ccccc2)n1)N/N=C/c1ccco1 do in these assays?
SENP7 inh: inactive; SENP8 block-1: inactive; SENP1 FRET inh: inactive; SENP6 inh: inactive; SENP8 block-2: inactive

What do the screens show for `N#C/C(=C(/O)c1ccc([N+](=O)[O-])o1)c1nc2ccccc2[nH]1`?
SENP7 inh: inactive; SENP8 block-1: inactive; SENP1 FRET inh: inactive; SENP6 inh: 66; SENP8 block-2: inactive; SENP8 confirm: inactive; SENP6 confirm: inactive; SENP7 confirm: inactive; Casp3 select: inactive; Luc interf: inactive

Results for Nc1nc2c(-c3ccc(Br)cc3)nnn2c2ccccc12 ?
SENP7 inh: 70; SENP8 block-1: inactive; SENP1 FRET inh: inactive; SENP6 inh: inactive; SENP8 block-2: inactive; SENP8 confirm: inactive; SENP6 confirm: inactive; SENP7 confirm: inactive; Casp3 select: inactive; Luc interf: inactive

How did COc1cc(C(=O)Nc2cc(C)ccn2)cc(OC)c1OC do in these assays?
SENP7 inh: inactive; SENP8 block-1: inactive; SENP1 FRET inh: inactive; SENP6 inh: inactive; SENP8 block-2: inactive
